Reference: ChEMBL document CHEMBL3994609, “Model-Based Discovery of Synthetic Agonists for the Zn2+-Sensing G-Protein-Coupled Receptor 39 (GPR39) Reveals Novel Biological Functions” (J Med Chem, 2017)
Activity calls are given as the source filed them. No cut-off for these calls is given here.

Key:
[1] = biological target: T1, G-protein coupled receptor 39 (Homo sapiens, UniProt O43194); test: (§1) Agonist activity at human GPR39 expressed in HEK293 cells co-expressing Galphaq assessed as myo-[2-3H]inositol phosphate accumulation measured after 75 mins by scintillation proximity assay; format: functional, cell-based
T1 sequence (O43194 whole entry): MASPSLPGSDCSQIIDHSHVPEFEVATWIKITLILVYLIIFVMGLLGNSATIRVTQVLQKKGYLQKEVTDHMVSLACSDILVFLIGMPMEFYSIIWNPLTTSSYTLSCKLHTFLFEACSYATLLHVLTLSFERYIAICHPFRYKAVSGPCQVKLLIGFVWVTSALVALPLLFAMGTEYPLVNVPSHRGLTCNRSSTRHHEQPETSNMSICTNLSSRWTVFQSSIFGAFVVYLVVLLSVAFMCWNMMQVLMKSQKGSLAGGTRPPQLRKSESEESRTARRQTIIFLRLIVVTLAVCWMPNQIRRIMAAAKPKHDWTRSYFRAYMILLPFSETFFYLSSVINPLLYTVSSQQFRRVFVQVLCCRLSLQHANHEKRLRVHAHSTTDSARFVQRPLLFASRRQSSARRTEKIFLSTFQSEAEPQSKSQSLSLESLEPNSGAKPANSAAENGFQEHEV

[2] = biological target: T1, G-protein coupled receptor 39; test: Agonist activity at human GPR39 expressed in HEK293 cells co-expressing Galphaq assessed as myo-[2-3H]inositol phosphate accumulation in presence of 10 uM Zn2+ measured after 75 mins by scintillation proximity assay; format: functional, cell-based
[3] = biological target: T2, G-protein coupled receptor 39 (Mus musculus, UniProt Q5U431); test: Agonist activity at mouse GPR39 expressed in HEK293 cells co-expressing Galphaq assessed as myo-[2-3H]inositol phosphate accumulation measured after 75 mins by scintillation proximity assay; format: functional, cell-based
T2 sequence (Q5U431 whole entry): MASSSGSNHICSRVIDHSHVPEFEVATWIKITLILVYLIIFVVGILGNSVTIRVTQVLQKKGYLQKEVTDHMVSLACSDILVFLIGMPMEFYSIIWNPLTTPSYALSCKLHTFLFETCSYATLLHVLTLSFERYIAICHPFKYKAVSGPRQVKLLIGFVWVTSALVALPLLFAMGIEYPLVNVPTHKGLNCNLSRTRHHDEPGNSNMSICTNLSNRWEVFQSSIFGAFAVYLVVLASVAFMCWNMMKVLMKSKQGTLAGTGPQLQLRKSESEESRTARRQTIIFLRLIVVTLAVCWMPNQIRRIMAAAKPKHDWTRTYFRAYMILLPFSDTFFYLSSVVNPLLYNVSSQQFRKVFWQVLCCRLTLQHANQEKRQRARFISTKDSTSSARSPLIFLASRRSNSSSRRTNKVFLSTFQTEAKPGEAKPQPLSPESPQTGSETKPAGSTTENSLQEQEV

[4] = Intrinsic clearance in human liver microsomes assessed per mg protein at 3 uM measured after 45 mins by LC-MS/MS analysis; format: ADME, microsome; settings: read-out: CLH
[5] = Half life in human liver microsomes at 3 uM measured by LC-MS/MS analysis; format: ADME, microsome
[6] = system: Pancreatic islet; test: Induction of glucose-stimulated insulin release in mouse pancreatic islets at 1 uM pretreated for 24 hrs followed by glucose addition measured after 30 mins; format: functional, cell-based
Summary of the method: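 Islets isolated from GPR39-deficient mice and wild-type littermates on five independent days, 2 to 3 mice per day; insulin secretion measured with vehicle or 1 μM compound.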

[7] = biological target: T3, G-protein coupled receptor 39 (Homo sapiens) (UniProt O43194); test: as §1; format: functional, cell-based
T3 sequence (whole entry): T1 sequence (O43194 whole entry)

[8] = biological target: T3, G-protein coupled receptor 39 (Homo sapiens); test: Agonist activity at human GPR39 expressed in HEK293 cells co-expressing Galphaq assessed as myo-[2-3H]inositol phosphate accumulation in presence of 100 nM Zn2+ measured after 75 mins by scintillation proximity assay; format: functional, cell-based
[9] = biological target: T3, G-protein coupled receptor 39 (Homo sapiens); test: Agonist activity at human GPR39 expressed in HEK293 cells co-expressing Galphaq assessed as myo-[2-3H]inositol phosphate accumulation in presence of 10 uM Zn2+ measured after 75 mins by scintillation proximity assay relative to zinc; format: functional, cell-based

`Cc1nn(-c2ncnc3nc[nH]c23)c2c1C(OCCc1ccccc1)CC(=O)N2` (stereo not given) gave an EC50 [1] of 40 nM and an EC50 [2] of 3 nM.
Work on `Cc1nn(-c2ncnc3nc[nH]c23)c2c1C(NC(=O)Cc1ccccc1)CC(=O)N2` (stereo not given) yielded an EC50 [1] of 418 nM and an EC50 [2] of 3 nM.
`COc1ccc(CCOC2CC(=O)Nc3c2c(C)nn3-c2ncnc3nc[nH]c23)cc1` (stereo not given) showed an EC50 [1] of 70 nM and an EC50 [2] of 2 nM.
`Cc1cc(C)nc(-n2nc(C)c3c2NC(=O)CC3c2ccc(F)cc2F)n1` (stereo not given) gave an EC50 [1] greater than 10000 nM.
For `Cc1nn(-c2ncnc3nc[nH]c23)c2c1C(OC1CCCC1)CC(=O)N2` (stereo not given), the EC50 [1] was 62 nM and the EC50 [2] was 2 nM.
Work on `Cc1nn(-c2ncnc3nc[nH]c23)c2c1C(NC(=O)Cc1cccs1)CC(=O)N2` (stereo not given) yielded an EC50 [1] of 244 nM and an EC50 [2] of 3 nM.
`Cc1nn(-c2ncnc3nc[nH]c23)c2c1C(OC(=O)Cc1ccccc1)CC(=O)N2` (stereo not given) showed an EC50 [1] of 381 nM and an EC50 [2] of 6 nM.
Compound `CCCCCCCCOC1CC(=O)Nc2c1c(C)nn2-c1ncnc2nc[nH]c12` (stereo not given) has an EC50 [1] of 388 nM and an EC50 [2] of 8 nM.
With `Cc1nn(-c2ncnc3nc[nH]c23)c2c1C(OCCn1nccc1C)CC(=O)N2` (stereo not given) the EC50 [1] was 1620 nM and the EC50 [2] was 10 nM.
For `Cc1nn(-c2ncnc3nc[nH]c23)c2c1C(OCc1ccccc1F)CC(=O)N2` (stereo not given), the EC50 [1] was 78 nM and the EC50 [2] was 4 nM.
For `Cc1nn(-c2ncnc3nc[nH]c23)c2c1C(c1ccc(OC(C)C)cc1)CC(=O)N2` (stereo not given), the EC50 [1] was 2700 nM, the EC50 [2] was 18 nM and the EC50 [3] was 380 nM. For the same compound, the microsomal CLint at 3 µM [4] was 58.3 µL/min/mg, the half-life at 3 µM [5] was 24 min and the Activity [6] was “inactive”.
`Cc1nn(-c2ncnc3nc[nH]c23)c2c1C(c1ccc(F)cc1F)CC(=O)N2` (stereo not given) showed an EC50 [1] of 460 nM.
For `Cc1nn(-c2ncnc3nc[nH]c23)c2c1C(OCC(C)C)CC(=O)N2` (stereo not given), the EC50 [1] was 111 nM and the EC50 [2] was 4 nM.
Work on `Cc1nn(-c2ncnc3nc[nH]c23)c2c1C(OCc1ccc(C(C)C)cc1)CC(=O)N2` (stereo not given) yielded an EC50 [1] of 1690 nM and an EC50 [2] of 5 nM.
Work on `Cc1nn(-c2ncnc3nc[nH]c23)c2c1C(OCc1ccc(F)cc1)CC(=O)N2` (stereo not given) yielded an EC50 [1] of 126 nM and an EC50 [2] of 1 nM.
Work on `Cc1nn(-c2ncnc3nc[nH]c23)c2c1C(OCc1ccc(Cl)cc1Cl)CC(=O)N2` (stereo not given) yielded an EC50 [1] of 243 nM and an EC50 [2] of 4 nM.
Work on `Cc1nn(-c2ncnc3nc[nH]c23)c2c1C(C(=O)NCc1ccccc1)CC(=O)N2` (stereo not given) yielded an EC50 [1] of 2930 nM and an EC50 [2] of 5 nM.
Compound `Cc1nn(-c2ncnc3nc[nH]c23)c2c1C(OC(=O)c1ccc(F)cc1)CC(=O)N2` (stereo not given) has an EC50 [1] of 245 nM and an EC50 [2] of 4 nM.
Work on `Cc1nn(-c2ncnc3nc[nH]c23)c2c1C(NC(=O)c1ccccc1)CC(=O)N2` (stereo not given) yielded an EC50 [1] of 158 nM and an EC50 [2] of 3 nM.
Work on `Cc1nn(-c2ncnc3nc[nH]c23)c2c1C(C(=O)NCc1ccc(F)cc1)CC(=O)N2` (stereo not given) yielded an EC50 [1] of 1220 nM and an EC50 [2] of 4 nM.
In the case of `C=CCN1c2c(n(C)c(=O)n(C)c2=O)NC1N/N=C/c1ccc(O)cc1O` (stereo not given), the Activity [7] is reported as “inactive”, the Activity [8] is reported as “inactive” and the EC50 [2] is reported as 340 nM. It also gave a fold change (FC) [9] of 2.
`Cc1nn(-c2ncnc3nc[nH]c23)c2c1C(OCc1ccccc1Cl)CC(=O)N2` (stereo not given) showed an EC50 [1] of 47 nM and an EC50 [2] of 2 nM.
For `Cc1nn(-c2ncnc3nc[nH]c23)c2c1C(C(=O)N(C)c1nccs1)CC(=O)N2` (stereo not given), the EC50 [1] was 3300 nM and the EC50 [2] was 18 nM.
In the case of `CC(C)(C)c1cc(C(=O)N/N=C/c2ccc(O)cc2O)[nH]n1`, the Activity [7] is reported as “inactive”, the Activity [8] is reported as “inactive” and the EC50 [2] is reported as 240 nM. The fold change (FC) [9] was 2.
In the case of `OCC(O)/C=N/Nc1nc(Nc2ccccc2)nc(Nc2ccccc2)n1` (stereo not given), the Activity [7] is reported as “inactive”, the Activity [8] is reported as “inactive” and the EC50 [2] is reported as 750 nM. It also gave a fold change (FC) [9] of 2.
For `C/C(=N\NC(=O)c1cc2ccccc2cc1O)c1ccc(N)cc1`, the Activity [7] was “inactive”, the Activity [8] was “inactive” and the EC50 [2] was 1100 nM. For the same compound, the fold change (FC) [9] was 2.
`Cc1nn(-c2ncnc3nc[nH]c23)c2c1C(OCc1ccc(C#N)cc1)CC(=O)N2` (stereo not given) gave an EC50 [1] of 60 nM and an EC50 [2] of 4 nM.
Compound `Cc1nn(-c2ncnc3nc[nH]c23)c2c1C(C(=O)NCc1ccc3c(c1)OCO3)CC(=O)N2` (stereo not given) has an EC50 [1] of 791 nM and an EC50 [2] of 7 nM.
For `Cc1nn(-c2ncnc3nc[nH]c23)c2c1C(OCCn1cccn1)CC(=O)N2` (stereo not given), the EC50 [1] was 2260 nM and the EC50 [2] was 16 nM.
Work on `Cc1nn(-c2ncnc3nc[nH]c23)c2c1C(C(=O)Nc1ccccc1)CC(=O)N2` (stereo not given) yielded an EC50 [2] of 10 nM.
`Cc1cc(C)n(CCOC2CC(=O)Nc3c2c(C)nn3-c2ncnc3nc[nH]c23)n1` (stereo not given) showed an EC50 [1] of 2000 nM and an EC50 [2] of 16 nM.
In the case of `Cc1nn(-c2ncnc3nc[nH]c23)c2c1C(OCc1ccccc1C#N)CC(=O)N2` (stereo not given), the EC50 [1] is reported as 127 nM and the EC50 [2] is reported as 8 nM.
Work on `CCC(C(=O)NC1CC(=O)Nc2c1c(C)nn2-c1ncnc2nc[nH]c12)c1ccccc1` (stereo not given) yielded an EC50 [1] of 79 nM and an EC50 [2] of 5 nM.
In the case of `Cc1nn(-c2ncnc3nc[nH]c23)c2c1C(C(=O)N(C)c1ccccc1)CC(=O)N2` (stereo not given), the EC50 [1] is reported as 5220 nM and the EC50 [2] is reported as 32 nM.
Work on `Cc1nn(-c2ncnc3nc[nH]c23)c2c1C(OCC(=O)c1ccc(F)cc1)CC(=O)N2` (stereo not given) yielded an EC50 [1] of 973 nM and an EC50 [2] of 3 nM.
For `Cc1noc(C)c1COC1CC(=O)Nc2c1c(C)nn2-c1ncnc2nc[nH]c12` (stereo not given), the EC50 [2] was 5 nM.
